# The list is not random: actives were taken first. Their share in the collection is about 2.3%.
# EWS-Fli inh – blocks EWS/Fli oncoprotein-driven transcription. A673 NR0B1-luciferase reporter, viability-normalised. inhibition, % at 12.6 µM. 350,000 tested, 0.67% active. AID 651661;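 active = mean inhibition of at least 50% after viability correction, with every replicate also passing that limit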;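 also: firefly luciferase signal divided by Alamar Blue viability fluorescence both relative to DMSO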
# Xi reactivation – X-chromosome reactivation activator. 360,000 tested, 0.055% active. activation, % at 7.58 µM. XiGFP mouse fibroblasts, % GFP-positive cells imaging, 3 d; cells co-treated with 5-aza-dC sensitizer; scaled so ellipticine positive control = 100%. AID 743238;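 active = mean normalized replicate activation at least 10% and every replicate at or above 10%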
#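 Material: XiGFP fibroblasts, SV40-immortalized. Buffer or medium: DMEM plus 5-aza-dC sensitizer. Compound: single concentration per compound, delivered by pin transfer. Times: 3 days compound exposure. Controls: ellipticine 6 µM.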
# TWEAK Fn14 block – blocks TWEAK-Fn14 interaction in a reporter cell assay; 360,000 tested, 2% active; TWEAK-stimulated Fn14 reporter cells, luciferase luminescence, 8 h; AID 1159606; inhibition, % at 10 µM; in the data active = inhibition above about 50%
# TROY NFkB inh – TROY signaling inhibition. inhibition, % at 10 µM. Q293 LMP1-TROYcd NF-kB luciferase reporter, 4 h. 360,000 tested, 0.98% active;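 active = compounds whose plate-normalised and pattern-corrected inhibition of the luciferase reporter signal at the single screening dose is 50% or more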
# FN deposition inh – fibronectin deposition inhibition | AH1F fibroblasts, Alexa488-fibronectin deposition fluorescence, overnight | 350,000 tested, 0.086% active | inhibition, % at 12.6 µM;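 active = mean inhibition across replicates of 30% or more, regardless of how many single replicates reach that level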
#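 Material: AH1F fibroblasts assembling fluorescent fibronectin matrix; amount: 10000 AH1F cells/well; medium: DMEM, 2% serum; reagent: Alexa488-fibronectin, 24 nM final in well; dosing: single compound dose, delivered by pin transfer; incubation: 1 h adhesion, overnight exposure; detection: fluorescence after three HBSS washes, excitation 485 nm, emission 525 nm; measure: fibronectin deposition inhibition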
# LGR2 inh – blocks bursicon-induced cAMP signaling via Drosophila LGR2. HEK293 LGR2, CRE-luciferase, bursicon-stimulated, 4 h. inhibition, % at 9.99 µM. 380,000 tested, 0.35% active;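 active = drop in luminescence signal, shown as inhibition above about 50% in the replicate tests, limit read from the data, passing the limit was not always enough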;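 also: agonist challenge used bursicon conditioned medium at about half maximal strength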
# DNA binding – small molecule DNA binding by fluorescence polarization | shares compounds with EWS-Fli inh | salmon sperm DNA acridine orange fluorescence polarization | AC35, µM (doses to about 68 µM) | 640 tested, 2% active | AID 720586;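 active = fitted curve reaches a 35% signal fall AC35 below twice the sample's top valid tested dose, actives reach about 48 µM in these data; inactive = the rest, including activity in the rising direction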;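 also: lower polarization ratio signals compound binding to DNA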
# Numbers stand for hits; 0 = inactive; - = no result given; ! = repeats disagree.
SMILES,EWS-Fli inh,Xi reactivation,TWEAK Fn14 block,TROY NFkB inh,FN deposition inh,LGR2 inh,DNA binding
COc1ccc(NC(=O)N(C)C[C@@H]2Oc3ccc(NC(=O)C4CC4)cc3C(=O)N([C@@H](C)CO)C[C@H]2C)cc1,0,0,-,-,-,0,-
CO[C@H]1CN(C)C(=O)c2ccc(NC(=O)C3CC3)cc2OC[C@@H](C)N(C(=O)c2ccccn2)C[C@H]1C,0,0,-,-,0,0,-
N#C[C@H]1[C@H](c2ccc(-c3cccc(F)c3)cc2)[C@H](CO)N1C(=O)c1cccnc1,0,0,-,-,0,0,-
O=c1oc2cc(O)ccc2s1,60,0,0,0,0,-,0
N#C[C@H]1[C@H](c2ccc(C#Cc3ccccc3F)cc2)[C@@H](CO)N1C(=O)C1CCCCC1,66,0,-,-,0,0,0
CO[C@H]1CN(C)C(=O)c2cc(NC(=O)C3CCC3)ccc2OC[C@H](C)NC[C@H]1C,0,0,-,-,0,0,-
COc1ccc(NC(=O)/C=C/c2cc(Br)ccc2OC)cc1,-,-,0,0,-,-,-
c1ccc2c(c1)oc1c(NCCN3CCOCC3)ncnc12,-,-,0,0,-,-,-
CCN(Cc1ccccc1)c1ccc(/C=N/N=C(N)N)cc1,57,0,0,0,0,62,0
CCN(C[C@@H]1N[C@@H](CO)[C@H]1c1ccc(-c2ccccc2)cc1)C(=O)COC,0,0,-,-,0,0,-
C[C@@H]1CN([C@H](C)CO)C(=O)c2cccc(NC(=O)c3nc4ccccc4s3)c2O[C@@H]1CN(C)S(=O)(=O)c1ccc(F)cc1,0,0,-,-,-,0,-
C[C@@H]1CN([C@H](C)CO)C(=O)c2cc(-c3cccnc3)cnc2O[C@@H]1CN(C)C(=O)Nc1ccccc1,0,0,-,-,-,0,-
COC(=O)C[C@@H]1CC[C@@H]2[C@H](COc3ccc(NC(=O)c4ccc(F)c(F)c4)cc3C(=O)N2C)O1,72,0,-,-,0,0,0
Cc1ccnc(NC(=O)Nc2cccc(F)c2)n1,0,0,0,0,0,0,-
N#C[C@@H]1[C@H](c2ccc(C#Cc3ccc(F)cc3)cc2)[C@@H](CO)N1C(=O)Nc1ccc(F)cc1,75,0,-,-,0,59,0
O=S(=O)(N[C@@H]1CC[C@@H](CCn2cc(-c3ccccn3)nn2)O[C@H]1CO)c1cccc(Cl)c1,0,0,-,-,0,0,-
COc1cc(/C=C2\SC(=O)N(c3cccc(Cl)c3)C2=O)cc([N+](=O)[O-])c1O,0,0,0,0,0,0,-
C/C=C/c1ccc(C2[C@@H]3CN(C(=O)Cc4ccccc4)C[C@H]2N3)cc1 (stereo partly specified),55!,0,-,-,0,0,0
CCOC(=O)Cc1ccc(NC(=O)c2ccccc2Br)cc1,52,0,0,0,0,-,0
CN1C(=O)c2cc(NC(=O)c3ccc(Cl)cc3)ccc2OC[C@@H]2O[C@@H](CC(=O)NCc3cccc(F)c3)CC[C@H]21,61,0,-,-,0,0,0
CC1=NN(c2ccc(C)cc2)C(=O)/C1=C\C=C\c1ccccc1,61,0,94,0,0,0,0
O=C(NCc1cccnc1)C1Cc2c(-c3ccc(Cl)cc3)ccnc2O1 (stereo unspecified),52,0,0,0,0,0,0
COCC(=O)Nc1ccc2c(c1)[C@@H]1C[C@@H](CC(=O)NCc3ccc(-c4ccccc4)cc3)O[C@@H](CO)[C@@H]1O2,60,0,-,-,-,0,0
Cc1cc(C(=O)NNC(=O)c2ccc(S(=O)(=O)N(C)C)cc2)c(C)o1,74,0,0,0,-,0,0
COc1ccc2c3c([nH]c2c1)[C@H](CO)N(Cc1ccccc1)CC31CCN(C(=O)c2cccnc2)CC1,-,0,-,-,-,-,-
SMILES,EWS-Fli inh,Xi reactivation,TWEAK Fn14 block,TROY NFkB inh,FN deposition inh,LGR2 inh,DNA binding
Cc1cc2nc(-c3ccc(SCC(=O)N4CCc5ccccc54)nc3)[nH]c2cc1C,0,-,0,0,-,0,-
CCO[C@H]1OC(C(=O)NCc2nc3ccccc3[nH]2)=C[C@@H](c2ccccc2)[C@@H]1CCCO,0,0,0,0,0,0,-
Cc1cc(C(=O)Nc2ccc3c(c2)C(=O)N(C)[C@@H]2CC[C@@H](CC(=O)NCc4ccc(-c5ccccc5)cc4)O[C@H]2CO3)no1,66,0,-,-,0,0,0
S=c1[nH]nc(-c2cc(-c3ccccc3)n[nH]2)n1/N=C/C(Br)=C/c1ccccc1,75,0,75,0,0,0,0
COCC#Cc1ccc([C@H]2[C@H](CO)N3CCCCN(S(=O)(=O)c4ccc(OC)cc4)C[C@@H]23)cc1,0,0,-,-,-,0,-
C[C@@H]1CN([C@H](C)CO)S(=O)(=O)c2ccc(C#CC(C)(C)O)cc2O[C@@H]1CN(C)Cc1ccc(-c2ccccc2)cc1,0,0,-,-,0,0,-
COc1cc(-c2coc3c(C(=O)NCc4ccc(C(F)(F)F)cc4)cccc23)ccc1O,62,0,0,0,0,0,0
CN(C)C(=O)c1ccc(-c2ccccc2[C@@H]2[C@@H](CO)N(C(=O)C3CC3)[C@H]2C#N)cc1,61,0,-,-,0,0,0
COC(=O)C[C@@H]1CC[C@@H]2[C@H](COc3ccc(NC(=O)c4ccc(C(F)(F)F)cc4)cc3C(=O)N2C)O1,78,0,-,-,0,0,0
CC(C)CC#Cc1ccc([C@H]2[C@@H](CO)N3C(=O)CN(C(=O)NC4CCCC4)C[C@H]23)cc1,0,0,-,-,0,0,-
CCCC[C@@H]1Cc2[nH][nH]c(=O)c2[C@H](c2ccc3ccccc3c2)O1,52,0,0,0,0,0,0
C=CCc1cccc(/C=N/NC(=O)CNc2ccccc2OC)c1O,0,0,0,0,-,0,-
O=c1cc(CN2CCN(Cc3ccccc3)CC2)c2ccc(O)c(O)c2o1,52,0,0,0,0,0,0
Cc1cc(NC(=O)c2ccc3c(c2)C(=O)N(C(C)(C)C)C3=O)no1,0,0,0,0,0,-,-
COc1ccc(/C=N/Nc2ccc(C(=O)O)cc2)cc1Br,69,0,93,66,0,80,0
CN(Cc1cccc2cnccc12)C(=O)c1cc(COc2ccc(F)cc2F)on1,0,0,0,0,0,0,-
S=C(NCCN1CCOCC1)Nc1ccccc1Cl,83,0,0,0,-,0,0
C[C@@H]1CN([C@@H](C)CO)S(=O)(=O)c2ccc(C#CCN(C)C)cc2O[C@@H]1CN(C)Cc1ccncc1,53,0,-,-,-,0,0
CCCNC(=O)N1[C@H](C#N)[C@H](c2ccc(C#Cc3ccc(F)cc3)cc2)[C@H]1CO,71,0,-,-,0,53,0
COc1ccc(Nc2oc(COc3ccccc3OC)nc2C#N)cc1,54,0,55,0,0,-,0
CCOc1ccc2c(c1)C(C)=CC(C)(C)N2,0,-,0,0,-,0,-

# Assay outcomes deposited in PubChem BioAssay by several laboratories.
